In general, inhibition refers to the share of the control response that was lost under treatment. As usually defined, the Kp is tissue or fluid exposure divided by exposure in the circulation. The AUC(0-t) is the area under the concentration-time curve up to a stated or last time point. High values mean more exposure, low ones less exposure. The Tmax is the time from dosing to the highest level.

Here are results for two compounds from ChEMBL document CHEMBL4196017, “Design, synthesis and identification of silicon-containing HCV NS5A inhibitors with pan-genotype activity” (Eur J Med Chem, 2018).

One data set deals with Cytochrome P450 2C9 (Homo sapiens, UniProt P11712). As to the kind of experiment: Inhibition of CYP2C9 in human liver microsomes at 1 to 10 uM using tolbutamide as substrate preincubated for 5 mins followed by NADPH addition measured after 30 mins by UPLC-MS/MS analysis relative to control. As to conditions: 0.5 h; call rule not given here. Type of data set: ADME. (Microsomes from liver hold many membrane-bound enzymes, among them those of drug oxidation.)

Another data set concerns the target T1, Cytochrome P450 2A6 (Homo sapiens, UniProt P11509).
T1 sequence (P11509 whole entry): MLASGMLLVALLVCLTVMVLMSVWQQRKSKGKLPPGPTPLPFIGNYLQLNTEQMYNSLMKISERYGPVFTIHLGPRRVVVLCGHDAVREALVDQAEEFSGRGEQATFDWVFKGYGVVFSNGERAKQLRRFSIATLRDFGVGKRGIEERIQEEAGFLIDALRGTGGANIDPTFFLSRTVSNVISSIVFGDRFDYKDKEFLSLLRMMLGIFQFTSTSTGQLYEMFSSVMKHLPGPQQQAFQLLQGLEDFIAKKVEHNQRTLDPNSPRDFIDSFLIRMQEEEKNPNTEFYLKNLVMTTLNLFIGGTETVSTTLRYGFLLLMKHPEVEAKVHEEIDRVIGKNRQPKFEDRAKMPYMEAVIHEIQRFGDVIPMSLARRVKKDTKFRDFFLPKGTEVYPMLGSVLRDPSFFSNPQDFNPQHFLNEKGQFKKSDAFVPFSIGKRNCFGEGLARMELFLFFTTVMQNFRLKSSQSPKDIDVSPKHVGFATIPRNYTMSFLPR
Kind of data set: Inhibition of CYP2A6 in human liver microsomes at 1 to 10 uM using coumarin as substrate preincubated for 5 mins followed by NADPH addition measured after 30 mins by UPLC-MS/MS analysis relative to control. Type of data set: ADME. To be noted: 0.5 h.

The next data set has as its target hERG (KCNH2) (Homo sapiens, UniProt Q12809). As to the kind of experiment: Inhibition of human ERG assessed as reduction in peak tail current at 10 uM at holding potential of -80 mV by patch clamp method relative to control. The method, boiled down: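 Whole-cell patch clamp, room temperature; hold -80 mV, 2 s +50 mV depolarization then 3 s -50 mV repolarization every 30 s; peak tail current referenced to initial 50 ms step to -50 mV; 3 min vehicle stabilization, then test solution until stable (<5% over ~5 sweeps) or 6 min max; mean ± SD, n = 3.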
(In patch-clamp work, channel activity is measured electrically.)

The next data set concerns the target T2, Cytochrome P450 1A2 (Homo sapiens, UniProt P05177).
T2 sequence (P05177 whole entry): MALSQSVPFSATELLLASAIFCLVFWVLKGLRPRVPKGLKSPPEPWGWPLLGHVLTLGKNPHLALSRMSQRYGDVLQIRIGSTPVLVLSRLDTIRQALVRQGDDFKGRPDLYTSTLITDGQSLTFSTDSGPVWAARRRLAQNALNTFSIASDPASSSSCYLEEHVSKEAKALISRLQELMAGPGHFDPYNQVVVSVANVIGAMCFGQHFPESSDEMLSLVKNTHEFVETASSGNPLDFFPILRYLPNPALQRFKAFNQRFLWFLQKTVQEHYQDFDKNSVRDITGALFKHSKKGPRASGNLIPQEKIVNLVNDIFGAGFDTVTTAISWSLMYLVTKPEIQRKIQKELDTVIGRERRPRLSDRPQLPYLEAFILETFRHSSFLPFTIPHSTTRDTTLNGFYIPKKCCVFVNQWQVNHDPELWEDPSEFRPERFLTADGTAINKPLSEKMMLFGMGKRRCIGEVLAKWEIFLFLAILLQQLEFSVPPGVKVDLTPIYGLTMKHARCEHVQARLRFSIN
Kind of data set: Inhibition of CYP1A2 in human liver microsomes at 1 to 10 uM using phenacetin as substrate preincubated for 5 mins followed by NADPH addition measured after 30 mins by UPLC-MS/MS analysis relative to control. It is filed as ADME. To be noted: 0.5 h.

The nature of data set [1]: Ratio of drug uptake in Sprague-Dawley rat liver to plasma at 10 mg/kg, ig administered as single dose measured after 8 hrs by UPLC-MS/MS analysis. It is filed as ADME, organism-based. To be noted: po.
The next data set addresses Cytochrome P450 2D6 (Homo sapiens, UniProt P10635). Kind of data set: Inhibition of CYP2D6 in human liver microsomes at 1 to 10 uM using dextromethorphan as substrate preincubated for 5 mins followed by NADPH addition measured after 30 mins by UPLC-MS/MS analysis relative to control. It is filed as ADME. As to conditions: 0.5 h.
A short description of data set [2]: Protein binding in rat plasma at 10 uM after 6 hrs by UPLC-MS/MS based equilibrium dialysis method. It is filed as ADME, cell-free. As to conditions: read-out: PPB (converted). Summed up:
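Equilibrium dialysis: plasma (pH 7.4) preincubated 15 min at 37 °C, spiked with compound at 1 or 10 µM (0.5% DMSO final); dialysed against 100 mM phosphate buffer pH 7.4, 6 h at 37 °C, 100 rpm; donor and receiver samples analysed by UPLC-MS/MS.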
For orientation: In equilibrium dialysis only unbound substance equilibrates across the membrane.

A short description of data set [3]: Metabolic stability in human liver microsomes assessed as parent compound remaining at 0.2 uM preincubated for 5 mins followed by NADPH addition measured up to 60 mins by UPLC-MS/MS analysis. It is filed as ADME, microsome. To be noted: read-out: Stability. The method, boiled down: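 Pooled mouse, rat or human liver microsomes 0.2 mg/mL with 1 mM NADPH, 5 mM MgCl2, 100 mM potassium phosphate pH 7.4 and 0.2 µM compound; 5-min preincubation at 37 °C, NADPH start, sampled at 5, 15, 30, 60 min; ice-cold acetonitrile stop; UPLC-MS/MS; percent parent remaining at 60 min.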

Data set [4] can be described thus: Ratio of drug uptake in Sprague-Dawley rat liver to plasma at 10 mg/kg, ig administered as single dose measured after 0.5 hrs by UPLC-MS/MS analysis. Type of data set: ADME, organism-based. As to conditions: po.
A short description of data set [5]: Ratio of drug uptake in Sprague-Dawley rat liver to plasma at 10 mg/kg, ig administered as single dose measured after 24 hrs by UPLC-MS/MS analysis. Type of data set: ADME, organism-based. As to conditions: po.
Data set [6] can be described thus: AUC (0 to t) in beagle dog at 2 mg/kg, po administered as single dose by UPLC-MS/MS analysis. Type of data set: ADME, organism-based, Canis lupus familiaris. To be noted: in vivo.
Another data set deals with Cytochrome P450 2C19 (Homo sapiens, UniProt P33261). Kind of data set: Inhibition of CYP2C19 in human liver microsomes at 1 to 10 uM using (S)-mephenytoin as substrate preincubated for 5 mins followed by NADPH addition measured after 30 mins by UPLC-MS/MS analysis relative to control. Type of data set: ADME. As to conditions: 0.5 h.
Data set [7] can be described thus: Tmax in mouse at 10 mg/kg, ig administered as single dose by UPLC-MS/MS analysis. Type of data set: ADME, organism-based. As to conditions: in vivo, po. The method, boiled down: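 Adult male mice (12 h light-dark, 22 °C, 55% humidity) fasted 12 h with free water, then given a single 10 mg/kg intragastric dose; plasma concentrations by UPLC-MS/MS; PK parameters calculated by software.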

Chain of Cytochrome P450 2C19 (P33261 whole entry): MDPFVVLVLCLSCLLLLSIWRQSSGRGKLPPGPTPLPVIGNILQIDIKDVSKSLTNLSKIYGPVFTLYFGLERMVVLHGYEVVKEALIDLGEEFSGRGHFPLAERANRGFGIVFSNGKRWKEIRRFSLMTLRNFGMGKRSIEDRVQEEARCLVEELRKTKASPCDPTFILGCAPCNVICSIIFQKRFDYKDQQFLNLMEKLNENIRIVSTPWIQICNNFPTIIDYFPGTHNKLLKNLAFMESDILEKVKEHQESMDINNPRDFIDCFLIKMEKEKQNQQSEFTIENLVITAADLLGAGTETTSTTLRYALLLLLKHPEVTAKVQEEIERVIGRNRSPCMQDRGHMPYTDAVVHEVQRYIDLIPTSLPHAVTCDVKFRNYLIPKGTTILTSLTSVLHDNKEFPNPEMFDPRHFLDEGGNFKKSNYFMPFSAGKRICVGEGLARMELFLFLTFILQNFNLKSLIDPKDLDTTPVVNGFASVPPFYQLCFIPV
Chain of Cytochrome P450 2C9 (P11712 whole entry): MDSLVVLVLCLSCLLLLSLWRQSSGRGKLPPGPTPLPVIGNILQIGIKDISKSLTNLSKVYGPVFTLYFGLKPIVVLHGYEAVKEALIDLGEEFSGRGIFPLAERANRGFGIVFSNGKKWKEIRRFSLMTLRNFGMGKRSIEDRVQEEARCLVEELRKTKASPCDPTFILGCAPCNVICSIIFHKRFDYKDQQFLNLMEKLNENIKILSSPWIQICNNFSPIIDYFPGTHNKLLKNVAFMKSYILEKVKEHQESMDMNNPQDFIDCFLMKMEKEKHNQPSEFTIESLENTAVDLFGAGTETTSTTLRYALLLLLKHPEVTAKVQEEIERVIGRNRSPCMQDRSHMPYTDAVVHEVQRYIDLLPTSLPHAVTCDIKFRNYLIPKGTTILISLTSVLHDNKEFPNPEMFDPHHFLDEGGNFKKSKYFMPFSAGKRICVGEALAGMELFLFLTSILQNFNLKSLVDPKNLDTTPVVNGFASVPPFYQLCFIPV
Chain of Cytochrome P450 2D6 (P10635 whole entry): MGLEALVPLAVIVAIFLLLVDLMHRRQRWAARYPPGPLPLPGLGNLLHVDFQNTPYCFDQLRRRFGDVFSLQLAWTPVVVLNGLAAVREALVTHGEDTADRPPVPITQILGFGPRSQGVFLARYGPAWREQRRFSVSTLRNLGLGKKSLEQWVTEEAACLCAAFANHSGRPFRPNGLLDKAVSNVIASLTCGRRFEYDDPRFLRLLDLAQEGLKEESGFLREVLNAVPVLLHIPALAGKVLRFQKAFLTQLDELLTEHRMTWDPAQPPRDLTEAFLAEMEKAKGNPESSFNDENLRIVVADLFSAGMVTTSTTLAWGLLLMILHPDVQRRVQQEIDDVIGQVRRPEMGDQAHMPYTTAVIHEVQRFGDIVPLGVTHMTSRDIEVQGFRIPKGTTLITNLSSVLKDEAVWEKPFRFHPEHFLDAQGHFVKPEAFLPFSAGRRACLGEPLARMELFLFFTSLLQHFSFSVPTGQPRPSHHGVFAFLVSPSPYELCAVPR
Chain of hERG (KCNH2) (Q12809 whole entry): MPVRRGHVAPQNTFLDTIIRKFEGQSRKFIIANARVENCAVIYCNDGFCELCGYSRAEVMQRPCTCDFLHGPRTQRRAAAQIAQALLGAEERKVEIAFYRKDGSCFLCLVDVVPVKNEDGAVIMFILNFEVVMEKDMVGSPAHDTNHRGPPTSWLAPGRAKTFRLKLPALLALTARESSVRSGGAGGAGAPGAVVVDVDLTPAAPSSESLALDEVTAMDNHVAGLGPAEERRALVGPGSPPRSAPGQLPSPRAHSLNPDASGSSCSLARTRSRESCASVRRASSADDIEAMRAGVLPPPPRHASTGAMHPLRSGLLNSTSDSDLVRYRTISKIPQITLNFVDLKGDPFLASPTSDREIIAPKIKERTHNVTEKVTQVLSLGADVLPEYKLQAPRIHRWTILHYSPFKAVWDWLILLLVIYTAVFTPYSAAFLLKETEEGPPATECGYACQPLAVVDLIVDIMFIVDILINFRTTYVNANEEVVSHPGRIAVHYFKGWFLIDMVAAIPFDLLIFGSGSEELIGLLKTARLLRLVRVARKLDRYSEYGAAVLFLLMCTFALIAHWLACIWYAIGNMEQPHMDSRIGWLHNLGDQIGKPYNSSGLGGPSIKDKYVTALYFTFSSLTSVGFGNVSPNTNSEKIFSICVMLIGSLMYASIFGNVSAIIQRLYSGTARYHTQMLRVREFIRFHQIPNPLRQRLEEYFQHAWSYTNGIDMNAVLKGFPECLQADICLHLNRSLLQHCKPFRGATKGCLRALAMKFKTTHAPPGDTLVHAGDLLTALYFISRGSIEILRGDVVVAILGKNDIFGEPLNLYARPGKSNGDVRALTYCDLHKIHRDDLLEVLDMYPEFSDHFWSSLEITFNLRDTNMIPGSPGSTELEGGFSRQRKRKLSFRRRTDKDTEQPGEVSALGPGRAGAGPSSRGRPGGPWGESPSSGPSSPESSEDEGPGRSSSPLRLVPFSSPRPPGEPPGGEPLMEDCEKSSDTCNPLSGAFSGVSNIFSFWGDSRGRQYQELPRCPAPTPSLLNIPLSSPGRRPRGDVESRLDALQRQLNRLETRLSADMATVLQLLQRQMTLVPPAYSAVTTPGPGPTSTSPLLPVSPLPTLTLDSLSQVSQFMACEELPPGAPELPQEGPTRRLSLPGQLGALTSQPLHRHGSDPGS

As to `CC[Si](CC)(CC)c1ccc(N2[C@H](c3ccc(NC(=O)[C@@H]4CCCN4C(=O)[C@@H](NC(=O)OC)C(C)C)cc3)CC[C@H]2c2ccc(NC(=O)[C@@H]3CCCN3C(=O)[C@@H](NC(=O)OC)C(C)C)cc2)cc1`, the “inhibition (INH)” value at Cytochrome P450 2C9, against Cytochrome P450 2A6, on Cytochrome P450 1A2, on Cytochrome P450 2D6 and on Cytochrome P450 2C19 was “Not Active” in each case. In addition, on hERG (KCNH2), the inhibition at 10 µM is 8.7%. In addition, the Kp at 8 h in data set [1] worked out at 52.9. Besides, the fraction unbound at 6 h, 10 µM in [2] was 0.00017. The remaining at 1 h, 0.2 µM in data set [3] was 85.6%. Further, the Kp at 0.5 h in data set [4] came to 7.22. Moreover, the Kp at 24 h in [5] was 31.9. Besides, in [6], the AUC(0-t) came out at 605 ng·h/mL. For the same compound, the time to peak (Tmax) in data set [7] was determined as 3 h.

Regarding `COC(=O)N[C@H](C(=O)N1CCC[C@H]1C(=O)Nc1ccc([C@@H]2CC[C@@H](c3ccc(NC(=O)[C@@H]4CCCN4C(=O)[C@@H](NC(=O)OC)C(C)C)cc3)N2c2ccc(C(C)(C)C)cc2)cc1)C(C)C` [OMBITASVIR], the “inhibition (INH)” value on Cytochrome P450 2C9, at Cytochrome P450 2A6, on Cytochrome P450 1A2, against Cytochrome P450 2D6 and on Cytochrome P450 2C19 was “Not Active” throughout. Besides, at hERG (KCNH2), the inhibition at 10 µM worked out at 1.8%. Besides, the partition ratio (Kp) at 8 h in [1] came out at 33.5. Further, the fraction unbound at 6 h, 10 µM in [2] is 1e-05. For the same compound, in data set [3], the remaining at 1 h, 0.2 µM is 96.2%. Moreover, in data set [4], the Kp at 0.5 h came out at 43.4. Besides, the Kp at 24 h in data set [5] came to 22.3. The compound further returned an AUC(0-t) in data set [6] of 188 ng·h/mL. Further, the Tmax in data set [7] was found to be 3 h.
